Measured values from ChEMBL document CHEMBL1770108, “Design and synthesis of substituted N-(1,3-diphenyl-1H-pyrazol-5-yl)benzamides as positive allosteric modulators of the metabotropic glutamate receptor subtype 5” (Bioorg Med Chem Lett, 2011).
pEC50, pIC50, pKi: −log10 of the molar value.

What was measured:
[1] = biological target: T1, Metabotropic glutamate receptor 5 (Rattus norvegicus, UniProt P31424); experiment: Displacement of [3H]-MPEP from mGluR5 in rat brain; format: tissue-based
Outline: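 Radioligand displacement binding using [3H]MPEP on rat brain membranes.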

[2] = biological target: T1, Metabotropic glutamate receptor 5; experiment: Agonist activity at rat mGluR5 expressed in HEK293T cells assessed as effect on glutamate-induced calcium flux by calcium fluorescence assay; format: functional, cell-based, HEK-293T
Outline: (§1)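 Rat mGluR5-expressing cells loaded with a calcium-sensitive fluorescent dye receive vehicle or test compound. After 2.5 min, an EC20 concentration of glutamate is added, then an EC80 concentration 1 min later. This triple-add protocol allows simultaneous detection of agonist, potentiator and antagonist activity. Intracellular calcium release is read kinetically in every well by an imaging plate reader.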

[3] = biological target: Metabotropic glutamate receptor 5 (Rattus norvegicus) (UniProt P31424); experiment: Agonist activity at rat mGluR5 expressed in HEK293T cells assessed as increase of glutamate-induced calcium flux by calcium fluorescence assay relative to control; format: functional, cell-based; conditions: HEK-293T; outline: as §1
[4] = biological target: T1, Metabotropic glutamate receptor 5; experiment: Antagonist activity at rat mGluR5 expressed in HEK293T cells assessed as inhibition of glutamate-induced calcium flux by calcium fluorescence assay; format: functional, cell-based, HEK-293T; outline: as §1

T1 sequence (P31424 whole entry): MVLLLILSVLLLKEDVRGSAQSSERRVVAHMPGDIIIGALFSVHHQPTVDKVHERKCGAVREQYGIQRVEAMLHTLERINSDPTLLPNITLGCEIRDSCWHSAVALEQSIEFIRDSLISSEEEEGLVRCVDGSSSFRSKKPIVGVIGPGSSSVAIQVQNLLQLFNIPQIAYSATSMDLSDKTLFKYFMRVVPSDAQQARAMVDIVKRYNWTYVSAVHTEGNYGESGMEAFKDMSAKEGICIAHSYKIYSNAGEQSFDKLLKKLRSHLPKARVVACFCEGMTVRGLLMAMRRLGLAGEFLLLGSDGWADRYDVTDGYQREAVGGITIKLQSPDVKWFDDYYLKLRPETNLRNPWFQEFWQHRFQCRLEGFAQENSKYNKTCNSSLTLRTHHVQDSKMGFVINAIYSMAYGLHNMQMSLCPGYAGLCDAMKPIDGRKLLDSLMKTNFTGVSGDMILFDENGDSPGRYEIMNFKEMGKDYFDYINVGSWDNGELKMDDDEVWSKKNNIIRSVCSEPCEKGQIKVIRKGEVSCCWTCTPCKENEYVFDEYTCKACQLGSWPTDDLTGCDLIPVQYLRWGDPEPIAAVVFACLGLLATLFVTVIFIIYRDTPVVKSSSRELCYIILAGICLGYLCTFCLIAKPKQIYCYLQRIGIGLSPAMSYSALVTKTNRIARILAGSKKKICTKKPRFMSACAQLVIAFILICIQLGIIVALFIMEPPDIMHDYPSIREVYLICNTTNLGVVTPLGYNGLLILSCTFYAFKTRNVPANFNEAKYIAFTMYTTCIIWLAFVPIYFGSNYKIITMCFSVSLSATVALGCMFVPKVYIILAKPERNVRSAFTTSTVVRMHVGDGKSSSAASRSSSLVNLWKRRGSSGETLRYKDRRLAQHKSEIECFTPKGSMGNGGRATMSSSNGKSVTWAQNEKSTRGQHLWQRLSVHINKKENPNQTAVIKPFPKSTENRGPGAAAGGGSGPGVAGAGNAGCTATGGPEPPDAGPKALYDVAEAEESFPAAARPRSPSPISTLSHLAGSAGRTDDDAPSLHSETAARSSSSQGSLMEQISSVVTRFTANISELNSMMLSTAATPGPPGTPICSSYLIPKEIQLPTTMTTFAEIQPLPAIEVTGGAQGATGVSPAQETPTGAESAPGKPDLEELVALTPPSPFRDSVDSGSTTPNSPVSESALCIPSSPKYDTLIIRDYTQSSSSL
Chain of Metabotropic glutamate receptor 5 (Rattus norvegicus) (P31424 21-1203 limits assumed): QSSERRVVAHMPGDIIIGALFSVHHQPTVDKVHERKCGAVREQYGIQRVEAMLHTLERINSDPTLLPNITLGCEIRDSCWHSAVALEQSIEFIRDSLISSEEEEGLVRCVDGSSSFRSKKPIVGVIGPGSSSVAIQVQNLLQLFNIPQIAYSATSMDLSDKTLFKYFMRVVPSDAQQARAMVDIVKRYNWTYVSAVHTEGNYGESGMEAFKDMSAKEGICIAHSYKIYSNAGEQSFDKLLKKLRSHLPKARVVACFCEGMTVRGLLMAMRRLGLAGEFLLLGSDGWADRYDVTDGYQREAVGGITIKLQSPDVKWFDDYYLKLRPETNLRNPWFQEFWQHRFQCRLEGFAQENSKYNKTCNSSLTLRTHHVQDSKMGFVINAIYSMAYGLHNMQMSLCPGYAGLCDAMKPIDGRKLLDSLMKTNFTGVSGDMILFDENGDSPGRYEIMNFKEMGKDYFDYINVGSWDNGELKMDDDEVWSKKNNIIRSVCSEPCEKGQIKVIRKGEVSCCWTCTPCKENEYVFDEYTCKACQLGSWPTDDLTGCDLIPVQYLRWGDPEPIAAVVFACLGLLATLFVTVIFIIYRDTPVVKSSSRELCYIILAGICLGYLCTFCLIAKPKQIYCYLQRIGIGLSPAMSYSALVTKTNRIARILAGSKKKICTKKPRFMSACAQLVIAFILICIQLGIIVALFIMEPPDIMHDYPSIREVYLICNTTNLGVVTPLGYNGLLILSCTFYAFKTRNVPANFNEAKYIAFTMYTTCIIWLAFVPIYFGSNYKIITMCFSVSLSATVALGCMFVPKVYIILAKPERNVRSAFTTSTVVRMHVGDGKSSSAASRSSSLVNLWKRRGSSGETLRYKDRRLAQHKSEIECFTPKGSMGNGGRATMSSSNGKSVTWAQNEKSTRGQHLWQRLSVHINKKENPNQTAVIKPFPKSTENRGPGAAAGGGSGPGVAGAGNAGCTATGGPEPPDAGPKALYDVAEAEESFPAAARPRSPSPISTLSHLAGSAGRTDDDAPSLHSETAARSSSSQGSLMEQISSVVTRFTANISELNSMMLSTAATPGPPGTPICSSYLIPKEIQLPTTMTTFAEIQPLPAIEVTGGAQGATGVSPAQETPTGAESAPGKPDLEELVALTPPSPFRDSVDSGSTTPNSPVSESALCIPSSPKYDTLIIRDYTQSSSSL

| Structure (SMILES) | pKi [1] | pEC50 [2] | Activity [3] [%] | pIC50 [4] |
| --- | --- | --- | --- | --- |
| O=C(Nc1cc(-c2ccccc2)nn1-c1ccccc1Cl)c1cc(-c2cc(F)cc(F)c2)ccn1 | 6.46 | 6.19 | 67.6 | – |
| N#Cc1cc(C(=O)Nc2cc(-c3ccccc3)nn2-c2ccccc2Cl)ccc1-c1cccc2ccccc12 | < 5.00 | 5.66 | 50.2 | – |
| Cc1ccc(NC(=O)c2cc(F)cc(C#N)c2)nc1 | 5.55 | – | – | 5.38 |
| CCCCc1cccc(NC(=O)c2cc(F)cc(C#N)c2)n1 | 5.98 | – | – | 5.81 |
| CCCc1cccc(NC(=O)c2cc(F)cc(C#N)c2)n1 | 6.49 | – | – | 6.78 |
| N#Cc1cc(C(=O)Nc2cc(-c3ccccc3)nn2-c2ccccc2Cl)ccc1-c1cccc(F)c1 | 5.69 | < 4.52 | – | – |
| CCc1cccc(NC(=O)c2cc(F)cc(C#N)c2)n1 | 6.12 | – | – | 6.77 |
| N#Cc1cc(C(=O)Nc2cc(-c3ccccc3)nn2-c2ccccc2Cl)ccc1-c1ccccc1 | 7.43 | 5.38 | 61.8 | – |
| N#Cc1cc(C(=O)Nc2cc(-c3ccccc3)nn2-c2ccccc2Cl)ccc1-c1ccc(F)cc1 | 7.64 | 5.61 | 68 | – |
